Measurements from ChEMBL document CHEMBL4689842, “EUbOPEN Chemogenomics Library wave 1” (2021).

Test system: Fibroblast
Assay: Multiplex assay against human fibroblast
Format: toxicity, cell-based
Outline: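 Live cells were stained at seeding with Hoechst33342, BioTracker Green Microtubule Cytoskeleton Dye, MitoTracker Red and Annexin V Alexa Fluor 680, then imaged on a CQ1 microscope at 37°C and 5% CO2 after compound addition. CellPathfinder machine-learning gating split cells into Hoechst high-intensity objects or normal cells. Normal cells were split into healthy, pyknosed or fragmented nuclei, and pyknosed cells into mitotic or apoptotic. Tubulin, mitochondrial-mass and membrane-permeability phenotypes are per cents of healthy-nucleus cells.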

[1] = 12 h, 1 µM, compound concentration 1 uM, replicate 1
[2] = 12 h, 1 µM, compound concentration 1 uM, replicate 2
[3] = 12 h, 10 µM, compound concentration 10 uM, replicate 1
[4] = 12 h, 10 µM, compound concentration 10 uM, replicate 2
[5] = 24 h, 1 µM, compound concentration 1 uM, replicate 1
[6] = 24 h, 1 µM, compound concentration 1 uM, replicate 2
[7] = 24 h, 10 µM, compound concentration 10 uM, replicate 1
[8] = 24 h, 10 µM, compound concentration 10 uM, replicate 2
[9] = 48 h, 1 µM, compound concentration 1 uM, replicate 1
[10] = 48 h, 1 µM, compound concentration 1 uM, replicate 2
[11] = 48 h, 10 µM, compound concentration 10 uM, replicate 1
[12] = 48 h, 10 µM, compound concentration 10 uM, replicate 2

What does the source list for S=C(NCCCc1c[nH]cn1)NCCCN(Cc1ccc(Cl)c(Cl)c1)c1ccc(Br)cn1?
Population Apoptotic (%) [1]: 52%; Population Fragmented Nuclei (%) [1]: 28%; Population Healthy Nuclei (%) [1]: 42%; Population Hoechst High Intensity Objects (%) [1]: 13%; Population Membrane Permeable-Phenotype (%) [1]: 28%; Population Mitochondria Different-Phenotype (%) [1]: 11%; Population Mitotic Cells (%) [1]: 47%; Population Normal (%) [1]: 86%; Population Pyknosed Nuclei (%) [1]: 28%; Population Tubulin-Different-Phenotype (%) [1]: 55%; Total Cell Count [1]: 140; Population Apoptotic (%) [2]: 0%; Population Fragmented Nuclei (%) [2]: 17%; Population Healthy Nuclei (%) [2]: 82%; Population Hoechst High Intensity Objects (%) [2]: 15%; Population Membrane Permeable-Phenotype (%) [2]: 8%; Population Mitochondria Different-Phenotype (%) [2]: 8%; Population Mitotic Cells (%) [2]: 0%; Population Normal (%) [2]: 84%; Population Pyknosed Nuclei (%) [2]: 0%; Population Tubulin-Different-Phenotype (%) [2]: 4%; Total Cell Count [2]: 79; Population Apoptotic (%) [3]: 46%; Population Fragmented Nuclei (%) [3]: 18%; Population Healthy Nuclei (%) [3]: 8%; Population Hoechst High Intensity Objects (%) [3]: 20%; Population Membrane Permeable-Phenotype (%) [3]: 66%; Population Mitochondria Different-Phenotype (%) [3]: 11%; Population Mitotic Cells (%) [3]: 53%; Population Normal (%) [3]: 79%; Population Pyknosed Nuclei (%) [3]: 72%; Population Tubulin-Different-Phenotype (%) [3]: 88%; Total Cell Count [3]: 133; Population Apoptotic (%) [4]: 93%; Population Fragmented Nuclei (%) [4]: 25%; Population Healthy Nuclei (%) [4]: 2%; Population Hoechst High Intensity Objects (%) [4]: 11%; Population Membrane Permeable-Phenotype (%) [4]: 100%; Population Mitochondria Different-Phenotype (%) [4]: 100%; Population Mitotic Cells (%) [4]: 6%; Population Normal (%) [4]: 88%; Population Tubulin-Different-Phenotype (%) [4]: 100%; Total Cell Count [4]: 33; Population Apoptotic (%) [5]: 66%; Population Fragmented Nuclei (%) [5]: 32%; Population Healthy Nuclei (%) [5]: 48%; Population Hoechst High Intensity Objects (%) [5]: 17%; Population Membrane Permeable-Phenotype (%) [5]: 19%; Population Mitochondria Different-Phenotype (%) [5]: 11%; Population Mitotic Cells (%) [5]: 33%; Population Normal (%) [5]: 82%; Population Pyknosed Nuclei (%) [5]: 18%; Population Tubulin-Different-Phenotype (%) [5]: 64%; Total Cell Count [5]: 154; Population Apoptotic (%) [6]: 0%; Population Fragmented Nuclei (%) [6]: 19%; Population Healthy Nuclei (%) [6]: 80%; Population Hoechst High Intensity Objects (%) [6]: 8%; Population Membrane Permeable-Phenotype (%) [6]: 16%; Population Mitochondria Different-Phenotype (%) [6]: 8%; Population Mitotic Cells (%) [6]: 0%; Population Normal (%) [6]: 91%; Population Pyknosed Nuclei (%) [6]: 0%; Population Tubulin-Different-Phenotype (%) [6]: 20%; Total Cell Count [6]: 79; Population Apoptotic (%) [7]: 53%; Population Fragmented Nuclei (%) [7]: 24%; Population Healthy Nuclei (%) [7]: 15%; Population Hoechst High Intensity Objects (%) [7]: 21%; Population Membrane Permeable-Phenotype (%) [7]: 56%; Population Mitochondria Different-Phenotype (%) [7]: 18%; Population Mitotic Cells (%) [7]: 46%; Population Normal (%) [7]: 78%; Population Pyknosed Nuclei (%) [7]: 60%; Population Tubulin-Different-Phenotype (%) [7]: 93%; Total Cell Count [7]: 133; Population Apoptotic (%) [8]: 100%; Population Fragmented Nuclei (%) [8]: 12%; Population Healthy Nuclei (%) [8]: 24%; Population Hoechst High Intensity Objects (%) [8]: 25%; Population Membrane Permeable-Phenotype (%) [8]: 94%; Population Mitochondria Different-Phenotype (%) [8]: 88%; Population Mitotic Cells (%) [8]: 0%; Population Normal (%) [8]: 74%; Population Pyknosed Nuclei (%) [8]: 62%; Population Tubulin-Different-Phenotype (%) [8]: 88%; Total Cell Count [8]: 34; Population Apoptotic (%) [9]: 57%; Population Fragmented Nuclei (%) [9]: 50%; Population Healthy Nuclei (%) [9]: 39%; Population Hoechst High Intensity Objects (%) [9]: 20%; Population Membrane Permeable-Phenotype (%) [9]: 24%; Population Mitochondria Different-Phenotype (%) [9]: 1%; Population Mitotic Cells (%) [9]: 42%; Population Normal (%) [9]: 79%; Population Pyknosed Nuclei (%) [9]: 9%; Population Tubulin-Different-Phenotype (%) [9]: 36%; Total Cell Count [9]: 184; Population Apoptotic (%) [10]: 50%; Population Fragmented Nuclei (%) [10]: 40%; Population Healthy Nuclei (%) [10]: 58%; Population Hoechst High Intensity Objects (%) [10]: 21%; Population Membrane Permeable-Phenotype (%) [10]: 23%; Population Mitochondria Different-Phenotype (%) [10]: 0%; Population Mitotic Cells (%) [10]: 50%; Population Normal (%) [10]: 78%; Population Pyknosed Nuclei (%) [10]: 1%; Population Tubulin-Different-Phenotype (%) [10]: 63%; Total Cell Count [10]: 220; Population Apoptotic (%) [11]: 58%; Population Fragmented Nuclei (%) [11]: 34%; Population Healthy Nuclei (%) [11]: 25%; Population Hoechst High Intensity Objects (%) [11]: 34%; Population Membrane Permeable-Phenotype (%) [11]: 39%; Population Mitochondria Different-Phenotype (%) [11]: 26%; Population Mitotic Cells (%) [11]: 41%; Population Normal (%) [11]: 65%; Population Pyknosed Nuclei (%) [11]: 40%; Population Tubulin-Different-Phenotype (%) [11]: 91%; Total Cell Count [11]: 137; Population Apoptotic (%) [12]: 80%; Population Fragmented Nuclei (%) [12]: 37%; Population Healthy Nuclei (%) [12]: 16%; Population Hoechst High Intensity Objects (%) [12]: 33%; Population Membrane Permeable-Phenotype (%) [12]: 77%; Population Mitochondria Different-Phenotype (%) [12]: 0%; Population Mitotic Cells (%) [12]: 20%; Population Normal (%) [12]: 66%; Population Pyknosed Nuclei (%) [12]: 46%; Population Tubulin-Different-Phenotype (%) [12]: 100%; Total Cell Count [12]: 81
